Experimental data collected from several papers.
Each line is one published result; the experiments were not run side by side.
Target: Casein kinase I isoform gamma-2 (CSNK1G2, Homo sapiens, UniProt P78368)

Structure (SMILES) | effect on | technique | concentration | remaining binding
CC(C)(C)c1ccc(-c2nc(CBr)nn2-c2cccc(O)c2)cc1 | cell-free assay | competition with immobilised ligand | 10 µM | 93%
CC1CCCN1c1nccc(-c2cnn3ncccc23)n1 (stereo not drawn) | binding |  | 1 µM | 77%
Cc1c(C(=O)O)cc(-c2ccc(C3CCNCC3)cc2)c2ccc(-c3ccc(C(F)(F)F)cc3)cc12 | cell-free assay | competition with immobilised ligand | 1 µM | 100%
N[C@@H]1CCN(c2nccc(-c3cnn4ncccc34)n2)C1 | binding |  | 1 µM | 82%
CCN1CCN(Cc2ccc(C(=O)Nc3ccc(C)c(Oc4ccc5c(c4)CC(=O)N5)c3)cc2C(F)(F)F)CC1 | binding | competition with immobilised ligand | 1 µM | 100%
O=C(Nc1c[nH]nc1C(=O)NC1CCNCC1)c1cc(F)cc(F)c1 | binding | competition with immobilised ligand | 1 µM | 100%
N#CC1(c2ccccn2)CCN(Cc2cc(C(=O)N3CCCC3)c(=O)n3ccccc23)CC1 | cell-free assay | competition with immobilised ligand | 1 µM | 76%
CN(C)c1ncc(F)c(-c2cnn3ncccc23)n1 | binding |  | 1 µM | 90%
O=C(N1CCS(=O)(=O)CC1)N1C[C@H](c2ccc(OC(F)(F)F)cc2)C[C@H](c2nc(C3CC3)no2)C1 | cell-free assay | competition with immobilised ligand | 1 µM | 89%
COc1ccnn2ncc(-c3ccnc(N(C)C)n3)c12 | binding |  | 1 µM | 81%
CNC(=O)[C@@H]1CC[C@@H](n2c(-c3ccc4cnccc4c3)nc3ccc(C(=O)NCc4cccc(C(N)=O)c4)cc32)C1 | binding | competition with immobilised ligand | 1 µM | 97%
Cn1nc(C(F)(F)F)cc1-c1cnc(N2CCc3cc(S(=O)(=O)Nc4c(F)cc(Cl)cc4F)cc(N4CCCC4=O)c32)nc1 | cell-free assay | competition with immobilised ligand | 1 µM | 100%
c1cncc(-c2cccc(Nc3nccc(NC4CCCCC4)n3)c2)c1 | binding | competition with immobilised ligand | 10 µM | 80%
O=C(c1ccc(Nc2ncc(Cl)c(-c3ccc(Cl)s3)n2)cc1)N1CCC(N2CCCC2)CC1 | binding | competition with immobilised ligand | 1 µM | 100%
COc1cnc(Nc2cccc(S(N)(=O)=O)c2)nc1N1CCN(c2ccccc2)C(=O)C1 | binding | competition with immobilised ligand | 1 µM | 96%
O=C(NCCCN1CCOCC1)c1ccc(Nc2nccc(-c3cc4ccccc4s3)n2)cc1 | binding | competition with immobilised ligand | 1 µM | 100%
CC1=C(C#N)C(c2ccc3c(c2)c(NC(=O)c2ccccc2C)nn3C)C(C#N)=C(C)N1 | cell-free assay | competition with immobilised ligand | 1 µM | 95%
C[C@@H]1CCN(c2nccc(-c3cnn4ncccc34)n2)C1 | binding |  | 1 µM | 62%
Cc1cnc(Nc2ccc(C(=O)N3CCC(N4CCCC4)CC3)cc2)nc1-c1cc2ccccc2s1 | binding | competition with immobilised ligand | 1 µM | 100%
F[C@@H]1CCN(c2nccc(-c3cnn4ncccc34)n2)C1 | binding |  | 1 µM | 74%
COc1ccc2c(c1)O[C@@H](c1ccc(OC)c(OC)c1)C[C@H]2NC(=O)C1(c2ccc3c(c2)OC(F)(F)O3)CC1 | cell-free assay | competition with immobilised ligand | 1 µM | 88%
